Tests used:
[1] = system: KB; experiment: Inhibition of KB cell growth determined by quadruplicate assays; assay type: functional, cell-based; conditions: Homo sapiens
Method in brief: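 KB cells seeded at 3000-5000/well, overnight at 37 °C, then compound in quadruplicate at six to eight concentrations for 48 h (about two doublings) in CO₂. Cells fixed in 95% ethanol, stained with 0.1% crystal violet, dye eluted with acidified ethanol and read at 570 nm; IC50 by regression vs log concentration.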

[2] = system: Human alphaherpesvirus 1; experiment: Antiviral activity against herpes simplex virus type-1 (HSV-1); assay type: functional, organism-based
Method in brief: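 BSC-1 cells (10 000/well, MEM(E) + 10% calf serum) incubated overnight, then given drug in quadruplicate plus HSV-1 KOS at 100 pfu/well; 3 days at 37 °C. ELISA with HRP-conjugated rabbit anti-HSV-1 antibody, TMB substrate, stopped with H₂SO₄, absorbance at 450 and 570 nm; IC50 by regression of % absorbance reduction vs log concentration.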

[3] = system: HFF; experiment: Visual cytotoxicity scored on HFF cells at a time of HCMV plaque enumeration; assay type: functional, cell-based; conditions: Homo sapiens
Method in brief: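 Cytotoxicity in stationary HFF cells scored by microscopic inspection of cells not affected by virus, at time of HCMV plaque enumeration, in the plaque-assay plates.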

[4] = system: CEM-SS; experiment: Cytotoxicity against CEM-SS cells in terms of incorporation of [3H]dThd; assay type: functional, cell-based; conditions: Homo sapiens
Method in brief: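 DNA synthesis in CEM-SS cells measured as uptake of [³H]dThd into total acid-precipitable material; results averaged from duplicate experiments.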

[5] = system: Human immunodeficiency virus 1; experiment: Activity against HIV-1 by syncytial plaque assay performed in duplicate using CEM-SS cells; assay type: functional, organism-based; conditions: Human immunodeficiency virus 1, CEM-SS
Method in brief: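 Syncytial plaque assay: poly-L-lysine-adherent CEM-SS cells infected with HIV-1 strain IIIB with or without compound at selected concentrations; syncytial plaques counted at 30-fold magnification 7 days postinfection; duplicate. IC50 from linear regression of percent inhibition against log concentration.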

[6] = system: Human betaherpesvirus 5; experiment: Antiviral activity against human cytomegalovirus (HCMV) by plaque reduction assay; assay type: functional, organism-based
Method in brief: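 HFF monolayers infected with about 100 pfu/cm² of HCMV Towne (isolate Po); after adsorption, compound in growth medium added to duplicate wells at four to eight concentrations.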

[7] = system: Human immunodeficiency virus 2; experiment: Compound was tested for antiviral activity against HIV-2; assay type: functional, organism-based
[8] = Compound was tested for antiviral activity against HIV-1 resistant to TIBO A-17; assay type: functional, Human immunodeficiency virus 1
Method in brief: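 Syncytial plaque assay in duplicate sets on CEM-SS cells made adherent with poly-L-lysine. Virus was the A17 HIV-1 variant, resistant to nonnucleoside RT inhibitors including TIBO, or HIV-2, both from the AIDS Research and Reference Program. Infection was in the presence or absence of compound; syncytial plaques were counted at 30-fold magnification 7 days postinfection. IC50 came from linear regression of percent inhibition against log concentration.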

SMILES | IC50 [1] | IC50 [2] | IC50 [3] | IC50 [4] | IC50 [5] | IC50 [6] | IC50 [7] | IC50 [8]
OC[C@H]1O[C@H](n2c(Br)nc3cc(Cl)c(Cl)cc32)[C@@H](O)[C@H]1O | > 100 µM |  |  |  |  |  |  | 
Nc1nc2cc(Cl)c(Cl)cc2n1Cc1ccc([N+](=O)[O-])cc1 | 35 µM | > 100 µM | > 100 µM | 32 µM | 21 µM | > 100 µM |  | 
Cc1ccc(Cn2c(N)nc3cc(Cl)c(Cl)cc32)cc1 | 50 µM | 80 µM | 32 µM | 40 µM | 20 µM | 30 µM |  | 
Clc1ccc(Cn2c(Br)nc3cc(Cl)c(Cl)cc32)cc1 | > 100 µM | > 100 µM | > 100 µM | > 100 µM | > 100 µM | > 100 µM |  | 
CC(C)(C)c1ccc(Cn2c(Br)nc3cc(Cl)c(Cl)cc32)cc1 |  |  | > 100 µM | > 100 µM | 100 µM | > 100 µM |  | 
FC(F)(F)c1cccc(Cn2c(Br)nc3cc(Cl)c(Cl)cc32)c1 |  |  | > 100 µM | > 100 µM | 12 µM | > 100 µM |  | 
Nc1nc2cc(Cl)c(Cl)cc2n1Cc1ccc(F)cc1 | 70 µM | 70 µM | 37 µM | 30 µM | 32 µM | 12 µM |  | 
Clc1cc2nc(Cl)n(Cc3ccccc3Cl)c2cc1Cl | 156 µM | > 100 µM | > 100 µM | 70 µM | 15 µM | 30 µM | > 30 µM | 13 µM
O=[N+]([O-])c1cccc(Cn2c(Cl)nc3cc(Cl)c(Cl)cc32)c1 | 239 µM | > 100 µM | > 100 µM | > 100 µM | 20 µM | > 100 µM |  | 
Nc1nc2cc(Cl)c(Cl)cc2n1Cc1ccc(Cl)cc1 | 45 µM | > 100 µM | > 100 µM | 32 µM | 10 µM | > 100 µM |  | 
Nc1nc2cc(Cl)c(Cl)cc2n1Cc1cccc([N+](=O)[O-])c1 | 65 µM | > 100 µM | > 100 µM | 47 µM | 21 µM | > 100 µM |  | 
Nc1nc2cc(Cl)c(Cl)cc2n1Cc1cc(C(F)(F)F)cc(C(F)(F)F)c1 |  | 60 µM | 32 µM | 34 µM | > 6 µM | 32 µM |  | 
Nc1nc2cc(Cl)c(Cl)cc2n1Cc1cccc(C(F)(F)F)c1 | 45 µM | 60 µM | 32 µM | 17 µM | > 10 µM | 32 µM |  | 
CC(C)(C)c1ccc(Cn2c(N)nc3cc(Cl)c(Cl)cc32)cc1 | 50 µM | 60 µM | 32 µM | 27 µM | 10 µM | 22 µM |  | 
Clc1ccc(Cn2c(Cl)nc3cc(Cl)c(Cl)cc32)cc1Cl | > 100 µM | > 100 µM | > 100 µM | > 100 µM | > 100 µM | > 100 µM |  | 
Nc1nc2cc(Cl)c(Cl)cc2n1Cc1ccc(Cl)c(Cl)c1 | 35 µM | 50 µM | 32 µM | 30 µM | > 6 µM | 40 µM |  | 
Clc1cc2nc(Br)n(Cc3ccccc3Cl)c2cc1Cl | 78 µM | > 100 µM | > 10 µM | 74 µM | 15 µM | > 10 µM |  | 
Nc1nc2cc(Cl)c(Cl)cc2n1Cc1cccc(Cl)c1 | 65 µM | 70 µM | > 100 µM | 37 µM | > 30 µM | > 100 µM |  | 
Cc1ccc(Cn2c(Cl)nc3cc(Cl)c(Cl)cc32)cc1 | > 100 µM | > 100 µM | 32 µM | > 100 µM | 33 µM | > 100 µM |  | 
FC(F)(F)c1cccc(Cn2c(Cl)nc3cc(Cl)c(Cl)cc32)c1 | > 100 µM | > 100 µM | > 100 µM | > 100 µM | > 100 µM | > 100 µM |  | 
Nc1nc2cc(Cl)c(Cl)cc2n1Cc1ccc(C(F)(F)F)cc1 |  |  | 32 µM | 20 µM | 1.8 µM | 32 µM |  | 
FC(F)(F)c1ccc(Cn2c(Br)nc3cc(Cl)c(Cl)cc32)cc1 | > 100 µM | > 100 µM | > 100 µM | > 100 µM | > 100 µM | > 100 µM |  | 

SMILES | IC50 [1] | IC50 [2] | IC50 [3] | IC50 [4] | IC50 [5] | IC50 [6] | IC50 [7] | IC50 [8]
CC(C)(C)c1ccc(Cn2c(Cl)nc3cc(Cl)c(Cl)cc32)cc1 | > 100 µM | > 100 µM | > 100 µM | > 100 µM | > 100 µM | > 100 µM |  | 
Clc1cc2nc(Br)n(CCc3ccccc3)c2cc1Cl | > 100 µM | > 100 µM | > 100 µM |  |  | > 100 µM |  | 
COc1ccc(Cn2c(Br)nc3cc(Cl)c(Cl)cc32)cc1 | 55 µM | > 100 µM | > 100 µM | 60 µM | 6 µM | > 100 µM |  | 
Clc1cc2nc(Cl)n(CCc3ccccc3)c2cc1Cl |  |  | > 100 µM |  |  | > 100 µM |  | 
Clc1cccc(Cn2c(Cl)nc3cc(Cl)c(Cl)cc32)c1 |  | > 100 µM | > 100 µM | > 100 µM | 100 µM | > 100 µM |  | 
Clc1cccc(Cn2c(Br)nc3cc(Cl)c(Cl)cc32)c1 | > 100 µM | 70 µM | > 100 µM | > 100 µM | > 100 µM | > 100 µM |  | 
COc1ccc(Cn2c(N)nc3cc(Cl)c(Cl)cc32)cc1 | 45 µM | > 100 µM | > 100 µM | 27 µM | 12 µM | > 100 µM |  | 
Clc1cc2nc(Cl)n(Cc3ccccc3)c2cc1Cl | > 100 µM | > 100 µM | > 100 µM |  |  | > 100 µM |  | 
Nc1nc2cc(Cl)c(Cl)cc2n1Cc1ccccc1 | 170 µM | 152 µM | 58 µM |  |  | 37 µM |  | 
Clc1cc2nc(Br)n(Cc3ccccc3)c2cc1Cl | > 100 µM | > 100 µM | > 100 µM | > 100 µM | 27 µM | > 100 µM |  | 
Fc1ccc(Cn2c(Br)nc3cc(Cl)c(Cl)cc32)cc1 |  |  | > 100 µM | > 100 µM | 30 µM | > 100 µM |  | 
O=[N+]([O-])c1ccc(Cn2c(Cl)nc3cc(Cl)c(Cl)cc32)cc1 | 183 µM | > 100 µM | > 100 µM | 51 µM | 7.8 µM | > 100 µM |  | 
FC(F)(F)c1cc(Cn2c(Cl)nc3cc(Cl)c(Cl)cc32)cc(C(F)(F)F)c1 | > 100 µM | > 100 µM | > 100 µM | > 100 µM | > 100 µM | > 100 µM |  | 
FC(F)(F)c1cc(Cn2c(Br)nc3cc(Cl)c(Cl)cc32)cc(C(F)(F)F)c1 | 70 µM | 65 µM | > 100 µM | > 100 µM | 5.9 µM | > 100 µM |  | 
Cc1cccc(Cn2c(N)nc3cc(Cl)c(Cl)cc32)c1 | 65 µM | 80 µM | > 100 µM | 48 µM | 12 µM | > 100 µM |  | 
Nc1nc2cc(Cl)c(Cl)cc2n1Cc1ccccc1Cl |  | > 100 µM | 32 µM | 36 µM | 6 µM | 32 µM |  | 
Cc1ccc(Cn2c(Br)nc3cc(Cl)c(Cl)cc32)cc1 | > 100 µM | > 100 µM | > 100 µM | > 100 µM | > 100 µM | > 100 µM |  | 
Clc1ccc(Cn2c(Br)nc3cc(Cl)c(Cl)cc32)cc1Cl | > 100 µM | > 100 µM | > 100 µM | > 100 µM | > 100 µM | > 100 µM |  | 
COc1ccc(Cn2c(Cl)nc3cc(Cl)c(Cl)cc32)cc1 | > 100 µM | > 100 µM | > 100 µM | > 100 µM | 26 µM | > 100 µM |  | 
FC(F)(F)c1ccc(Cn2c(Cl)nc3cc(Cl)c(Cl)cc32)cc1 | > 100 µM | > 100 µM | > 100 µM | > 100 µM | > 100 µM | > 100 µM |  | 
CC(C)Nc1nc2cc(Cl)c(Cl)cc2n1Cc1ccccc1 | 45 µM | 50 µM | 22 µM |  |  | 22 µM |  | 

Source: ChEMBL document CHEMBL1131326, “Design, synthesis, and antiviral evaluations of 1-(substituted benzyl)-2-substituted-5,6-dichlorobenzimidazoles as nonnucleoside analogues of 2,5,6-trichloro-1-(beta-D-ribofuranosyl)benzimidazole” (J Med Chem, 1998)
